Compound activity (PubChem BioAssay)
EBNA-1 inhibitor – blocks EBNA-1 binding to DNA | AID 1950 | 300,000 compounds, 0.34% hits | EBNA-1 DNA binding, fluorescence polarization | inhibition, % at 14.8 µM; in the data active means inhibition above about 28%
PREPL inh – human PREPL enzyme inhibition; Q4J6C6; recombinant PREPL, fluorescence polarization activity-based probe; inhibition, % at 5.96 µM; 320,000 compounds, 0.68% hits; AID 2751; in the data active means inhibition above about 43%
Apaf1 inhib – human Apaf-1 inhibition; reconstituted apoptosome caspase-3 activity, DEVD-Rh110 fluorescence; inhibition, % at 20 µM; 330,000 compounds, 0.71% hits; AID 489030; O14727; active means inhibition of at least 40% at 20 µM
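Material: reconstituted apoptosome with Apaf-1, cytochrome c, caspase-9, procaspase-3, dATP; medium: pH 7.5 Hepes buffer with CHAPS, BSA, DTT; also added: cytochrome c and DEVD-Rh110 substrate; timing: 30 min plus 50 min, RT; signal: Rh110 fluorescence intensity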
ZTA counter – ZTA (EBV) inhibition in EBNA-1 counter-screen | P03206 | ZTA-DNA binding, fluorescence polarization | inhibition, % at 11 µM | 320,000 compounds, 0.15% hits | AID 2234; in the data active means inhibition above about 33%
Target sequence (P03206 whole entry, looked up): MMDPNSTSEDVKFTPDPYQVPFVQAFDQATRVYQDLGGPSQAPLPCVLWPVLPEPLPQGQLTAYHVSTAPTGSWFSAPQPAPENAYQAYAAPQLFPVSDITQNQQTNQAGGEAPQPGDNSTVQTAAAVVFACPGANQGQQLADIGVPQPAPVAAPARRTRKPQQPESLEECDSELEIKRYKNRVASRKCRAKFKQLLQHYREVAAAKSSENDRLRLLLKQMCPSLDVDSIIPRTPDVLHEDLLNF
UBC13 polyUb – blocks human UBC13 polyubiquitin chain formation; P61088; TR-FRET; inhibition, % at 20 µM; 330,000 compounds, 0.47% hits; in the data active means inhibition above about 45%, passing the limit was not always enough
Target sequence (P61088 whole entry, looked up): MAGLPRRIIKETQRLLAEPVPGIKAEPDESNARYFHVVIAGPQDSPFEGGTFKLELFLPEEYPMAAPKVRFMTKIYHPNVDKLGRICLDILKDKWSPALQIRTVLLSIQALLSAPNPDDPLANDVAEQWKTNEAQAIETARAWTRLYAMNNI
Numbers stand for hits; i = inactive; nt = no result shown; + = active, no number; ! = not confirmed by another sample. Only some compounds are listed: those with a hit (about 1.7% of all), similar ones and a draw of the others.

SMILES	EBNA-1 inhibitor	PREPL inh	Apaf1 inhib	ZTA counter	UBC13 polyUb
COc1ccc(O[C@H]2C=C[C@@H](c3ccccc3)O[C@@H]2CO/N=C(\C)CCN2CCc3nc(-c4ccccc4)c(-c4ccccc4)cc3C2)cc1	i	i	47.5	i	i
O=C1/C(=C/c2ccc(C(=O)O)cc2)CCC/C1=C\c1ccc(C(=O)O)cc1	i	i	i	60.8	i
COc1cccc(-c2c(C(=O)N/N=C/c3ccco3)nnn2-c2nonc2N)c1	i	i	i	i	i
Cc1cc(N2CCN(C)CC2)ccc1NC(=O)c1ccc(-c2ccc(Cl)cc2)o1	i	i	41.7	i	i
COc1ccc(Nc2nc3ccccc3n3nnnc23)cc1	i	i	i	i	i
COc1cc2c(C#N)c(N3CCCCC3)nc(N)c2c(N)n1	i	i	97	i	i
CCCCCCSc1ccc(-c2nc3cc(C)ccn3c2NC2CCCCC2)cc1	nt	i	47	nt	i
Cc1cc(/C=C\c2ccc3cc(N(C)C)ccc3[n+]2C)c(C)n1-c1ccccc1	i	i	43	i	i
Cc1[nH]n(-c2ccccc2)c(=O)c1N=Nc1cccc([N+](=O)[O-])c1	i	i	i	i	i
c1ccc(Cn2nnc3ccccc32)cc1	i	i	i	i	i
CCc1ccc2oc(C(=O)NC3CCS(=O)(=O)C3)cc(=O)c2c1 (stereo not given)	i	i	i	i	i
CC1CCCCN1C(=O)C(=O)c1cn(CC(=O)N2CCCCCC2)c2ccccc12 (stereo not given)	i	i	i	i	i
NC(=O)C1CCN(C2=C(Cl)C(=O)c3ccccc3C2=O)CC1	i	i	73	i	i
Cc1ccc(C=Nc2ccc(N(C)C)cc2)o1	+	i	51	+	i
O=C1C2C3C=CC(C3)C2C(=O)N1CNc1ccc(O)cc1 (stereo not given)	i	i	94	i	i
CCCCCCCNC(=O)C1(CC2CC(c3cccc(Br)c3)=NO2)CCN(C(=O)C2(C)CC2)CC1 (stereo not given)	i	i	i	i	i
CCN1CCc2c(sc(NC(=O)c3ccc4ccccc4c3)c2C(N)=O)C1	i	i	40	i	i
COc1ccccc1C(=O)OCC(=O)N1CCC(Cc2ccccc2)CC1	nt	i	i	i	i
O=C1C(=O)c2ccccc2C(O)=C1CCCCl	i	i	83	i	i
CCOc1cccc(CNCCO)c1OCc1ccc(Cl)cc1Cl	i	i	i	i	i
Cc1ccc(C(C(=O)NC2CCCC2)N(Cc2cccnc2)C(=O)c2snc(C(N)=O)c2N)o1 (stereo not given)	i	i	i	i	i
CC(=O)[C@@H]1[C@@H]2C(=O)N(C3CCCCC3)C(=O)[C@@H]2C2c3ccccc3C=CN21 (stereo not given in full)	i	i	84	i	i
Cc1nn(C)c(C(=O)NNC(=S)Nc2ccc(Cl)cc2)c1[N+](=O)[O-]	i	i	i	i	i
Cc1sc2nc(C(C)C)nc(SCC(=O)NC3CC3)c2c1C	129	i	i	69	i
Cn1c2c(c(=O)n(C)c1=O)CN(CCc1ccccc1)CN2	i	i	i	i	i
SMILES	EBNA-1 inhibitor	PREPL inh	Apaf1 inhib	ZTA counter	UBC13 polyUb
CCOC(=O)C1CCCN(C(=O)c2cc(S(=O)(=O)N3CCCCCC3)ccc2OC)C1 (stereo not given)	nt	i	49.1	i	i
Nc1ccc(Nc2ccccc2N)cc1	i	94.4	i	i	i
CCOc1ccc(N(C(=O)c2snc(C(N)=O)c2N)C(C(=O)NCC2CCCO2)c2ccco2)cc1 (stereo not given)	i	i	i	i	79
Cc1ccc(-n2c(N)c(C(=O)Nc3c(C)n(C)n(-c4ccccc4)c3=O)c3nc4ccccc4nc32)cc1C	i	43	42	i	i
Cc1ccc(OCC(O)Cn2c(=N)n(CCN3CCCCC3)c3ccccc32)cc1 (stereo not given)	i	i	i	i	i
CC(C)(C)c1[nH]nc2c1C(c1ccc(OC(=O)c3ccco3)cc1)C(C#N)=C(N)O2 (stereo not given)	i	71	i	i	i
CCCCCC#CCC#CCC#CCC#CCCCC(=O)O	i	i	41	i	i
